Screening data from PubChem BioAssay.
H69AR growth 86K: growth inhibitors of human H69AR lung tumor cells. 85,000 compounds, 6% hits. H69AR lung tumor viability, ATP luminescence, 72 h; active compounds read low. AID 598. viability, % at 10 µM;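 active = viability at or below 40%; inactive = viability above 40%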;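 also: multidrug resistant small cell line overexpressing MRP-1 efflux transporter; 100% = mean luminescence of untreated control wells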
HUVEC inhibit: blocks proliferation of human endothelial cells. AID 648. viability, % at 10 µM (by protocol). HUVEC proliferation, CellTiter-Glo luminescence, 72 h; active compounds read low. 86,000 compounds, 1.1% hits;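 active = viability at or below 30%; inactive = viability above 30%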;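 also: 100% = median luminescence of DMSO-only cell control wells on each plate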
Lung fibro prol: blocks proliferation of human lung fibroblasts; viability, % at 10 µM; AID 719; LL 47 human lung fibroblast viability, ATP luminescence; active compounds read low; 85,000 compounds, 1.1% hits;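 active = viability at or below 50% in the single dose screen; inactive = viability above 50%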;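 also: compound exposure lasted 72 h before the ATP readout; 100% = median luminescence of untreated cell-only wells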
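Signal: luminescent ATP detection, CellTiter-Glo; assay system: LL 47 human lung fibroblasts; input: 1,150 cells/well; incubation: overnight cell rest, 72 h compound treatment at 37 °C; measure: % viability versus median cells-only luminescence; medium: IMEM growth medium with 15% fetal bovine serum; dosing: compound addition at 0.1% DMSO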
Ecoli tolC: growth inhibitors of E. coli BW25113 tolC mutant | OD615 | growth inhibition, % at 10 µM (by protocol) | 65,000 compounds, 2.2% hits;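 active = growth inhibition at or above a cutoff equal to the mean over every tested compound plus 3 SD, cut at about 60% in these data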;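 also: growth measured after 20 h incubation at 37 °C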
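Assay system: tolC-deleted E. coli BW25113. Medium: kanamycin-containing LB broth (50 µg/mL). Dosing: 10 µM final, single dose. Timing: bacterial growth with compound for 20 h at 37 °C. Detection: A615 absorbance measurement. Read-out basis: growth inhibition in percent.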
E coli WT exp: growth inhibitors of E. coli BW25113 wild type | growth inhibition, % at 100 µM | OD600 absorbance | 98,000 compounds, 0.15% hits;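 active = growth inhibition above about 50% at one test dose, limit read from the data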;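 also: growth measured after 20 h incubation at 37 °C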
Jurkat viability: cytotoxic compounds reducing Jurkat cell viability. Jurkat E6.1 viability, ATP luminescence, 48 h. inhibition, % at 4 µM. 56,000 compounds, 1.2% hits. AID 463;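 active = inhibition above the mean inhibition of all tested compounds plus 3 SD, cut at about 28% in these data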
The depositor's hits bear a star. Most compounds without a hit are left out; they make up all but 6.4% or so of the library.

Screening Oc1c(Br)cc(Br)cc1/C=N/c1nc2c(s1)CCCC2 returned E coli WT exp 67*.
Cc1nc(N2CCN(Cc3ccc4c(c3)OCO4)CC2)c2oc3ccccc3c2n1 was read as H69AR growth 86K 23*, HUVEC inhibit 77, Lung fibro prol 69 and Ecoli tolC 95*.
N#CC1=C(N)Oc2cc(Nc3ccccc3)ccc2C1c1ccncc1 (centres undefined) was read as H69AR growth 86K 14*, HUVEC inhibit 3.1*, Lung fibro prol 99 and E coli WT exp -4.
CCCCC(O)(CCN1CCOCC1)c1ccc(Cl)cc1 (centres undefined) was read as H69AR growth 86K 97, HUVEC inhibit 99, Lung fibro prol 98 and E coli WT exp 10.
For CC1(C)CC(=O)C2=C(C1)OC1=C(C(=O)CC(C)(C)C1)C2c1ccc(O)cc1O the results were H69AR growth 86K 2.2*, HUVEC inhibit 25*, Lung fibro prol 17*, Ecoli tolC 11, E coli WT exp -2 and Jurkat viability 96*.
`CN1CCN(c2nc3ccccc3nc2C(C#N)C(=O)OC2CCCCC2)CC1` (centres undefined) gave H69AR growth 86K 19*, HUVEC inhibit 3.7*, Lung fibro prol 71, Ecoli tolC 58, E coli WT exp 9 and Jurkat viability 6.
Screening COc1ccc(OC)c(NC(=O)CSc2nnc(CNC(=O)COc3ccc(Cl)cc3)o2)c1 returned H69AR growth 86K 109, HUVEC inhibit 102, Lung fibro prol 108, Ecoli tolC -2, E coli WT exp 9 and Jurkat viability 1.
CC(=O)NNc1ccc(C(F)(F)F)cc1[N+](=O)[O-] was read as H69AR growth 86K 93, HUVEC inhibit 96 and Lung fibro prol 102.
COc1ccc2c(c1)SCCC2=O was read as E coli WT exp 1.
O=C1C(Cl)=C(N2CCCCCC2)C(=O)N1c1ccccc1 was read as H69AR growth 86K 102, HUVEC inhibit 97, Ecoli tolC 26, E coli WT exp -2 and Jurkat viability 9.
CCOC(=O)c1c(NC(=O)CSc2nnnn2CC)sc(C)c1C was read as H69AR growth 86K 31*, HUVEC inhibit 102, Lung fibro prol 84, Ecoli tolC 18, E coli WT exp -7 and Jurkat viability -1.
For CCc1nnc(NC(=O)CSc2nnc(-c3ccc(S(=O)(=O)N(CC)CC)cc3)n2CC)s1 the results were H69AR growth 86K 100, HUVEC inhibit 100, Lung fibro prol 98 and E coli WT exp -1.
`COc1ccc(C2c3sc(=O)[nH]c3SC3C4CCC(C4)C23)cc1` (centres undefined) gave H69AR growth 86K 77, HUVEC inhibit 90, Lung fibro prol 103, Ecoli tolC 100*, E coli WT exp -8 and Jurkat viability 12.
C=CCc1ccc(OCC(O)COc2ccc(CC=C)cc2OC)c(OC)c1 was read as H69AR growth 86K 35*, HUVEC inhibit 85, Lung fibro prol 100 and E coli WT exp 3.
`Cc1ccc(Nc2nc(N)nc(CN3CCN(Cc4ccc5c(c4)OCO5)CC3)n2)cc1Cl` gave H69AR growth 86K 14*, HUVEC inhibit 66, Lung fibro prol 85, Ecoli tolC 41, E coli WT exp 11 and Jurkat viability 5.
Screening COc1ccc(C(c2nnnn2C(C)(C)C)N2CCN(c3nc4ccccc4s3)CC2)cc1 (centres undefined) returned H69AR growth 86K 83, HUVEC inhibit 96, Lung fibro prol 100, Ecoli tolC 2, E coli WT exp -13 and Jurkat viability -1.
For O=C(Nc1ccc(N2CCOCC2)cc1)c1ccc2nc(-c3ccco3)c(-c3ccco3)nc2c1 the results were H69AR growth 86K 29*, HUVEC inhibit 52, Lung fibro prol 83, Ecoli tolC -10, E coli WT exp -11 and Jurkat viability -2.
`O=C(c1cc(-c2ccc(Cl)cc2)n(-c2ccc(Cl)cc2)n1)N1CCOCC1` gave E coli WT exp -4.
For CCc1ccccc1NC(=O)C1C(c2ccccc2)C1(Cl)Cl (centres undefined) the results were E coli WT exp -3.
Cc1cc(C)nc(NC(=NCCc2c[nH]c3ccccc23)NC(=O)c2ccco2)n1 was read as HUVEC inhibit 89, Lung fibro prol 93, Ecoli tolC 22, E coli WT exp -11 and Jurkat viability -6.
`C=CCn1c(=O)c2c3c(sc2n2c(Nc4ccc(OC)cc4)nnc12)CCCC3` gave H69AR growth 86K 90, HUVEC inhibit 78, Lung fibro prol 95, Ecoli tolC 15, E coli WT exp -9 and Jurkat viability -3.
Cc1cccc(NC(=O)Cn2nnc(C(=O)NCc3cccs3)c2N)c1C was read as E coli WT exp -2.
`COc1ccc(C(=O)Nc2nnc(-c3ccco3)s2)cc1` gave H69AR growth 86K 8.2*, HUVEC inhibit 55, Lung fibro prol 97 and E coli WT exp -15.
Cn1c(=O)n(Cc2ccccc2)c(=O)c2c1nc1n2CCCN1Cc1ccccc1 was read as H69AR growth 86K 32*, HUVEC inhibit 92, Lung fibro prol 91, Ecoli tolC 62*, E coli WT exp 9 and Jurkat viability -2.
For Cc1cc(/C=C2/NC(=O)NC2=O)c(C)n1-c1sc2c(c1C#N)CCCC2 the results were E coli WT exp 1.
Screening Cc1cnnc2ccc3c(no[n+]3[O-])c12 returned H69AR growth 86K 33*, HUVEC inhibit 102, Lung fibro prol 107 and E coli WT exp 18.
For N#Cc1c(N2CCN(C(=O)c3ccccc3)CC2)nc(-c2ccccc2)c2c1CCCC2 the results were H69AR growth 86K 14*, HUVEC inhibit 69, Lung fibro prol 91 and E coli WT exp -18.
Nc1c(C(O)(C(F)(F)F)C(F)(F)F)cc(C(O)(C(F)(F)F)C(F)(F)F)c2ccccc12 was read as H69AR growth 86K 25*, HUVEC inhibit 70 and Lung fibro prol 70.
Screening COc1ccc(C)cc1S(=O)(=O)N(C)CC(=O)Nc1ccccc1 returned H69AR growth 86K 103, HUVEC inhibit 102, Lung fibro prol 100, Ecoli tolC 17, E coli WT exp 2 and Jurkat viability 10.
For CCN(CC)S(=O)(=O)c1ccc(NC(=O)Nc2cccc(C(F)(F)F)c2)cc1 the results were E coli WT exp 3.
For CS(=O)(=O)c1ccc(Sc2nc3ccccc3[nH]2)c([N+](=O)[O-])c1 the results were H69AR growth 86K 1.1*, HUVEC inhibit 100, Lung fibro prol 97 and E coli WT exp 7.
For Cc1ccc(S(=O)(=O)N(C)CCCC(=O)n2nc(C)cc2C)cc1 the results were H69AR growth 86K 90, HUVEC inhibit 105, Ecoli tolC 7, E coli WT exp 7 and Jurkat viability -2.
